Data as given in ChEMBL document CHEMBL1138783, “Subtype selective substrates for histone deacetylases” (J Med Chem, 2004).
Square brackets hold non-standard residues; d marks the D form. Peptide text beside a SMILES is read from it. * marks the point of attachment. Asu = N[C@@H](CCCCCC(=O)O)C(=O)O; Aib = CC(C)(N)C(=O)O; NHOH = ON*

Tests used:
Histone deacetylase [1] = test: Inhibitory activity against rat liver Histone deacetylase with substrate 5b
Histone deacetylase [2] = test: Inhibitory activity against rat liver Histone deacetylase with substrate 3a
Histone deacetylase [3] = test: Inhibitory activity against rat liver Histone deacetylase with substrate 3b
[4] = tested on: histone deacetylase (HDAC); test: Percent conversion by rat liver histone deacetylase (HDAC) was determined after 24 h; format: ADME; conditions: read-out: Conversion
Method in brief: (§1)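 Deacetylase from rat liver, purified by ammonium sulfate precipitation and Q-sepharose NaCl-gradient chromatography (class I and II subtypes), in phosphate buffer pH 7.9 (EDTA, NaCl, glycerol, 2-mercaptoethanol). Enzyme preincubated 15 min at 4 °C, then run at 37 °C with candidate substrate and 7-hydroxycoumarin internal standard. Stopped with HCl/sodium acetate, ethyl acetate extraction, reversed-phase HPLC with fluorescence detection. Conversion taken against no-enzyme control. Duplicates.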

[5] = tested on: histone deacetylase (HDAC); test: Percent conversion by rat liver histone deacetylase (HDAC) was determined after 6 h; format: ADME; conditions: read-out: Conversion; method in brief: as §1
[6] = tested on: histone deacetylase (HDAC); test: Percent conversion by rat liver histone deacetylase (HDAC) was determined after 3 h; format: ADME; conditions: read-out: Conversion; method in brief: as §1
[7] = tested on: histone deacetylase (HDAC); test: Percent conversion by rat liver histone deacetylase (HDAC) was determined after 1 h; format: ADME; conditions: read-out: Conversion; method in brief: as §1
[8] = tested on: histone deacetylase (HDAC); test: Percent conversion by rat liver histone deacetylase (HDAC) was determined after 2 h; format: ADME; conditions: read-out: Conversion; method in brief: as §1
[9] = tested on: HDAC6/HDAC1 (Homo sapiens); test: Selectivity ratio for Histone deacetylase 6 versus Histone deacetylase 1
Histone deacetylase [10] = test: Inhibitory concentration against rat liver histone deacetylase (HDAC) with substrate 3a
Histone deacetylase [11] = test: Inhibitory concentration against rat liver histone deacetylase (HDAC) with substrate 5a

| IC50 (Histone deacetylase [1]) [nM] | IC50 (Histone deacetylase [2]) [nM] | IC50 (Histone deacetylase [3]) [nM] | metabolised at 24 h [4] [%] | metabolised at 6 h [5] [%] | metabolised at 3 h [6] [%] | metabolised at 1 h [7] [%] | metabolised at 2 h [8] [%] | Selectivity [9] | IC50 (Histone deacetylase [10]) [nM] | IC50 (Histone deacetylase [11]) [nM] | SMILES |
| --- | --- | --- | --- | --- | --- | --- | --- | --- | --- | --- | --- |
|  |  |  | 14 | 3 | 0 | 0 | 9 |  |  |  | CC(=O)NCCCC[C@@H](NC(=O)OCc1ccccc1)C(=O)Nc1ccc2c(C)cc(=O)oc2c1 |
|  |  |  | 48 | 21 | 12 | 0 | 1 |  |  |  | CCCC(=O)NCCCC[C@H](NC(=O)OCc1ccccc1)C(=O)Nc1ccc2c(C)cc(=O)oc2c1 |
|  |  |  | 0 | 0 | 0 | 0 | 0 |  |  |  | Cc1cc(=O)oc2cc(NC(=O)[C@H](CCCCNC(=O)Cc3ccccc3)NC(=O)OCc3ccccc3)ccc12 |
| 6.29 | 55.7 | 80.4 |  |  |  |  |  | 34 |  |  | CC[C@@H](C)[C@@H]1NC(=O)[C@@H](Cc2ccc(OC)cc2)NC(=O)[C@H](CCCCCC(=O)NO)NC(=O)[C@H]2CCCN2C1=O |
|  |  |  | 90 | 86 | 78 | 47 | 74 |  |  |  | CC(=O)NCCCC[C@H](NC(=O)OCC1c2ccccc2-c2ccccc21)C(=O)Nc1ccc2c(C)cc(=O)oc2c1 |
|  |  |  | 100 | 96 | 93 | 67 | 87 |  |  |  | CC(=O)NCCCC[C@H](NC(=O)OCc1ccccc1)C(=O)Nc1ccc2c(C)cc(=O)oc2c1 |
| 241 | 256 | 488 |  |  |  |  |  |  |  |  | CN(C)c1ccc(C(=O)NCCCCCCCC(=O)NO)cc1 |
| 65.6 | 349 | 411 |  |  |  |  |  |  |  |  | O=C(CCCCC[C@@H]1NC(=O)[C@H]2CCCN2C(=O)[C@H](Cc2ccccc2)NC(=O)[C@H](Cc2ccccc2)NC1=O)NO |
|  |  |  | 87 | 74 | 47 | 20 | 33 |  |  |  | CCC(=O)NCCCC[C@H](NC(=O)OCc1ccccc1)C(=O)Nc1ccc2c(C)cc(=O)oc2c1 |
|  |  |  | 64 | 54 | 57 | 16 | 41 |  |  |  | Cc1cc(=O)oc2cc(NC(=O)[C@H](CCCCNC(=O)C(F)(F)F)NC(=O)OCc3ccccc3)ccc12 |
|  |  |  | 96 | 68 | 47 | 30 | 43 |  |  |  | CC(=O)NCCCC[C@H](NC(=O)OC(C)(C)C)C(=O)Nc1ccc2c(C(F)(F)F)cc(=O)oc2c1 |
| 21.2 | 137 | 226 |  |  |  |  |  |  |  |  | CC1(C)NC(=O)[C@H](CCCCCC(=O)NO)NC(=O)[C@H]2CCCN2C(=O)[C@H](Cc2ccccc2)NC1=O (cyclo([Aib]F[dP][Asu](NHOH))) |
|  |  |  |  |  |  |  |  |  | 216 | 640 | CN(C)c1ccc(C(=O)NCCCCCC(=O)NO)cc1 |

| SMILES | IC50 (Histone deacetylase [1]) [nM] | IC50 (Histone deacetylase [2]) [nM] | IC50 (Histone deacetylase [3]) [nM] | metabolised at 24 h [4] [%] | metabolised at 6 h [5] [%] | metabolised at 3 h [6] [%] | metabolised at 1 h [7] [%] | metabolised at 2 h [8] [%] | Selectivity [9] | IC50 (Histone deacetylase [10]) [nM] | IC50 (Histone deacetylase [11]) [nM] |
| --- | --- | --- | --- | --- | --- | --- | --- | --- | --- | --- | --- |
| CN(C)c1ccc(C(=O)NCCCCCCC(=O)NO)cc1 | 3512 | 78.2 | 148 |  |  |  |  |  |  |  |  |
| CC(=O)NCCCC[C@H](NC(=O)OC(C)(C)C)C(=O)Nc1ccc2c(C)cc(=O)oc2c1 |  |  |  | 100 | 91 | 70 | 38 | 60 |  |  |  |
